By EC50 is commonly meant the concentration at which the effect is half-maximal. By CC50 is commonly meant the concentration that lowers cell viability or growth by half. As usually defined, the inhibition is the share of the control response that was lost under treatment.

The text below walks through data of ChEMBL document CHEMBL1155832, “Design, synthesis, and biological evaluation of antiviral agents targeting flavivirus envelope proteins” (J Med Chem, 2008).

Data set [1] concerns Yellow fever virus. Put plainly: Antiviral activity against IRES-luciferase tagged Yellow fever virus in BHK15 cells assessed as reduction of luciferase activity after 36 hrs. In kind it is functional, organism-based. Particulars: BHK15, 36 h.
A short description of data set [2]: Cytotoxicity against BHK15 cells assessed as cell viability after 36 hrs by MTT assay. In kind it is cell-based, Mesocricetus auratus. Particulars: hamster, bhk15, 36 h. On the technique in general: Formazan colour is commonly taken as a measure of viable cells.
Data set [3] can be described thus: Therapeutic index, ratio of CC50 for BHK15 cells to EC50 IRES-luciferase tagged Yellow fever virus. In kind it is cell-based. Particulars: hamster, read-out: Ratio CC50/EC50.
Data set [4] deals with Yellow fever virus. Put plainly: Antiviral activity against IRES-luciferase tagged Yellow fever virus in BHK15 cells assessed as reduction of luciferase activity at 50 uM after 36 hrs. It counts as functional. Particulars: BHK15, 36 h. A digest of the protocol:
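Primary screen of the YFV-IRES-Luc (YFV 17D reporter) infection at MOI 0.1 in confluent BHK-15 cells. Compound was given at a single 50 µM concentration for ~36 h at 37 °C, 5% CO2. Percent inhibition came from lysate firefly luciferase luminescence versus DMSO-treated infected cells. Over 50% inhibition counted as active.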

In data set [5] the test system is dengue virus type 2. In words: Antiviral activity against Dengue virus 2 16681 in BHK15 cells at 50 uM after 48 hrs by immunofluorescence assay. It counts as functional. Particulars: Dengue virus, 16681, BHK15, 48 h. Summed up: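 Den-2 strain 16681 added to BHK monolayers at MOI 0.025 for 1 h at room temperature, then washed with PBS. Overlaid with MEM + 2.5% FBS containing compound at 50 µM and kept at 34 °C for 48 h. Fixed cells were stained with anti-dengue capsid antibody (2 h), a TRITC secondary and DAPI. Infected versus total cells were counted in three random fields per well to give percent inhibition.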

Turning to `C/C(=N\NC(=N)N)c1ccc(NC(=O)Nc2ccc(/C(C)=N/NC(=N)N)cc2)cc1`, the EC50 in data set [1] was determined as 13 µM. Besides, in data set [2], the CC50 is 398 µM. The selectivity ratio in data set [3] is 30.6.
As to `c1ccc(-c2cc(-c3ccccc3)[nH]n2)cc1`, the EC50 in data set [1] is 44 µM. The CC50 in data set [2] was 123 µM. In data set [3], the selectivity ratio was determined as 2.8.
Consider `COC(=O)c1sc(-c2ccc(Cl)cc2)nc1C(Br)Br`, for which the inhibition at 50 µM in data set [4] and in data set [5] was 99% in each case. For the same compound, the EC50 in data set [1] is 0.9 µM. In addition, the CC50 in data set [2] stood at 153 µM. In addition, in data set [3], the selectivity ratio came to 170.
`COC(=O)c1sc(-c2ccc(Cl)cc2)nc1C`: the EC50 in data set [1] was above 50 µM.
Turning to `Nc1ccccc1SCc1csc(-c2cccnc2)n1`, the EC50 in data set [1] is above 50 µM.
With `COC(=O)c1sc(N(Cc2ccc(C(C)=O)cc2)Cc2ccc(C(C)=O)cc2)nc1C`, in data set [1], the EC50 came to 25 µM. Further, the CC50 in data set [2] stood at 200 µM. In data set [3], the selectivity ratio was found to be 8.
For the compound `CC(=O)c1ccc(CN(Cc2ccc(C(C)=O)cc2)c2nc(C)c(C(=O)NCc3ccc(Cl)cc3Cl)s2)cc1`, the EC50 in data set [1] was above 50 µM.
In the case of `COC(=O)c1sc(N(Cc2ccc(C(C)=O)cc2)C(C)=O)nc1C`, the EC50 in data set [1] is above 50 µM.
Regarding `Nc1ccccc1SCc1csc(-c2ccc(Cl)cc2)n1`, the EC50 in data set [1] turned out to be 31 µM. Also, the half-maximal cytotoxic concentration (CC50) in data set [2] turned out to be 61 µM. The selectivity ratio in data set [3] was 2.
As for `COC(=O)c1sc(-c2ccncc2)nc1C`, in data set [1], the EC50 is above 50 µM.
In the case of `Cc1nc(-n2nc(-c3ccccc3)cc2-c2ccccc2)sc1C(=O)Oc1ccc(I)cc1`, the 50% effective concentration (EC50) in data set [1] is above 50 µM.
In the case of `Cc1nc(-n2nc(-c3ccccc3)cc2-c2ccccc2)sc1C(=O)NCc1ccc(Cl)c(Cl)c1`, the EC50 in data set [1] was 5 µM. Besides, the CC50 in data set [2] was 186 µM. Further, in data set [3], the selectivity ratio was found to be 37.
As for `Cc1nc(-n2nc(-c3ccccc3)cc2-c2ccccc2)sc1C(=O)/C=C/c1ccc(Cl)c(Cl)c1`, the EC50 in data set [1] was found to be 51 µM. The cytotoxic concentration (CC50) in data set [2] worked out at 70 µM. Also, in data set [3], the selectivity ratio was determined as 1.37.
The like results for `Nc1ccccc1SCc1csc(-c2ccccc2)n1` were, in that order, 46 µM, 119 µM and 2.6.
Regarding `Nc1ccc(SCc2csc(-c3ccccc3Cl)n2)cc1`, in data set [1], the EC50 came out at 40 µM. In data set [2], the CC50 was determined as 131 µM. Also, the selectivity ratio in data set [3] was determined as 3.2.
In the case of `COC(=O)c1sc(NC(=O)Nc2ccc(/C(C)=N/NC(N)=O)cc2)nc1C`, the EC50 in data set [1] was above 50 µM.
Still for that read-out and setting: for `CC(=O)c1ccc(NC(=O)Nc2nc(C)c(C(=O)NCc3ccc(Cl)cc3Cl)s2)cc1` the value was above 50 µM; for `Cc1nc(-n2nc(-c3ccccc3)cc2-c2ccccc2)sc1C(=O)OCC12CC3CC(CC(C3)C1)C2`, above 50 µM.
On the same count and under the same terms, as for `Cc1csc(-c2ccc(Cl)cc2)n1`, the figure is above 50 µM.
As to `C/C(=N\NC(N)=O)c1ccc(NC(=O)Nc2nc(C)c(C(=O)NCc3ccc(Cl)cc3Cl)s2)cc1`, the EC50 in data set [1] was above 50 µM.
With `C/C(=N\NC(=N)N)c1ccc(NC(=O)Nc2nc(C)c(C(=O)NCc3ccc(Cl)cc3Cl)s2)cc1`, in data set [1], the EC50 turned out to be 37.6 µM. In data set [2], the CC50 stood at 154 µM. Further, in data set [3], the selectivity ratio was 4.1.
Take `Cc1nc(-c2ccc(Cl)cc2)sc1C(=O)OCC12CC3CC(CC(C3)C1)C2`: the concentration for a half-maximal effect (EC50) in data set [1] was above 50 µM.
Regarding `Cc1nc(-n2nc(-c3ccccc3)cc2-c2ccccc2)sc1C(=O)OC(C)C`, in data set [1], the EC50 was above 50 µM.
As to `Nc1ccc(SCc2csc(-c3ccccc3)n2)cc1`, the EC50 in data set [1] amounted to 37 µM. In addition, in data set [2], the CC50 was found to be 155 µM. Further, the selectivity ratio in data set [3] came to 4.2.
`Nc1ccc(SCc2csc(-c3cccnc3)n2)cc1`: in data set [1], the EC50 is above 50 µM.
As to `Clc1ccc(-c2nc(CSc3cccc(Cl)c3)cs2)cc1`, the concentration giving a half-maximal response (EC50) in data set [1] was above 50 µM.
On to `CCOC(=O)c1sc(-n2nc(-c3ccccc3)cc2-c2ccccc2)nc1C`, for which the EC50 in data set [1] is above 50 µM.
For the compound `ClCc1csc(-c2ccc(Cl)cc2)n1`, in data set [1], the EC50 was above 50 µM.
On to `Cc1nc(-n2nc(-c3ccccc3)cc2-c2ccccc2)sc1C(=O)O`, for which, in data set [1], the EC50 was above 50 µM.
Consider `Cc1nc(-c2ccc(Cl)cc2)sc1C(=O)NCc1ccc(Cl)c(Cl)c1`, for which the EC50 in data set [1] was above 50 µM.
With `Nc1ccccc1SCc1csc(-c2ccccc2Cl)n1`, the EC50 in data set [1] came out at 46 µM. In addition, in data set [2], the CC50 was determined as 133 µM. Also, the selectivity ratio in data set [3] is 2.9.
On to `COC(=O)c1sc(NC(=O)Nc2ccc(/C(C)=N/NC(=N)N)cc2)nc1C`, for which the EC50 in data set [1] was above 50 µM.
On to `Cc1nc(-n2nc(-c3ccccc3)cc2-c2ccccc2)sc1C(=O)OCc1ccc(I)cc1`, for which the half-maximal effective concentration (EC50) in data set [1] is above 50 µM.
Take `CC(=O)c1ccc(NC(=O)Nc2nc(C)c(C(=O)NCc3ccc(Cl)c(Cl)c3)s2)cc1`: in data set [1], the EC50 is 37 µM. In data set [2], the CC50 turned out to be 138 µM. Also, the selectivity ratio in data set [3] was 3.7.
As for `COC(=O)c1sc(-c2ccccc2)nc1C`, the EC50 in data set [1] was above 50 µM.
Consider `CC(=O)c1ccc(NC(=O)Nc2nc(C)c(C(=O)O)s2)cc1`, for which the EC50 in data set [1] is above 50 µM.
For `Nc1ccc(SCc2csc(-c3ccc(Cl)cc3)n2)cc1`, the concentration giving a half-maximal response (EC50) in data set [1] came out at 29 µM. Moreover, the CC50 in data set [2] was determined as 151 µM. In addition, the selectivity ratio in data set [3] came out at 5.2.
As to `CCCCCCCCOC(=O)c1sc(-n2nc(-c3ccccc3)cc2-c2ccccc2)nc1C`, in data set [1], the EC50 is above 50 µM.
Consider `COC(=O)c1sc(NC(=O)Nc2ccc(C(C)=O)cc2)nc1C`, for which, in data set [1], the EC50 amounted to 13.9 µM. In data set [2], the CC50 is 155 µM. The selectivity ratio in data set [3] is 11.2.
